# According to ChEMBL document CHEMBL1152612, “Ursolic acid derivatives induce cell cycle arrest and apoptosis in NTUB1 cells associated with reactive oxygen species” (Bioorg Med Chem, 2009):
# Activity calls are given as the source filed them. The calls are words filed in the database; no cut-off is given here.
# Columns and labels:
# [1] = Cytotoxicity against human NTUB1 cells after 72 hrs by MTT assay; assay type: functional, cell-based; settings: NTUB1, 72 h
# Method in brief: (§1)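 Cells grown in RPMI 1640 with 10% FBS, penicillin/streptomycin and 2 mM L-glutamine at 37 °C under 5% CO₂. Seeded 1800 cells/well, left overnight, then given graded compound concentrations for 72 h; compounds diluted from DMSO, 0.1% DMSO in medium and in controls. MTT 2 mg/mL in PBS for 3 h, formazan dissolved in DMSO, absorbance 540 nm. Viability given as % of control; IC50 by median-effect analysis, mean ± SD.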
# [2] = Cytotoxicity against human NTUB1 cells assessed as cell viability at >30 uM after 72 hrs by MTT assay; assay type: functional; method in brief: as §1
# PC-3 = assay: Cytotoxicity against human PC3 cells at 50 uM after 72 hrs by MTT assay; assay type: functional, cell-based; method in brief: as §1
# A549 = assay: Cytotoxicity against human A549 cells at 50 uM after 72 hrs by MTT assay; assay type: functional, cell-based; method in brief: as §1
# NTUB1 [3] = assay: Increase in intracellular reactive oxygen species level in human NTUB1 cells at 40 uM after 24 hrs by DCFH-DA staining; assay type: functional, cell-based
# Method in brief: (§2)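 NTUB1 cells treated for 24 or 48 h, with or without 1 mM N-acetylcysteine. DCFH-DA (10 µM) added 30 min before harvest; cells then trypsinized, PBS-washed, and DCF green fluorescence read at once by flow cytometry through a 525 nm band-pass filter. Three independent experiments.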
# NTUB1 [4] = assay: Increase in intracellular reactive oxygen species level in human NTUB1 cells at 40 uM after 24 hrs in presence of 1 mM N-acetyl-cysteine by DCFH-DA staining; assay type: functional, cell-based; method in brief: as §2
# NTUB1 [5] = assay: Increase in intracellular reactive oxygen species level in human NTUB1 cells at 20 uM after 48 hrs by DCFH-DA staining; assay type: functional, cell-based; method in brief: as §2
# NTUB1 [6] = assay: Increase in intracellular reactive oxygen species level in human NTUB1 cells at 40 uM after 48 hrs by DCFH-DA staining; assay type: functional, cell-based; method in brief: as §2
# NTUB1 [7] = assay: Increase in intracellular reactive oxygen species level in human NTUB1 cells at 40 uM after 48 hrs in presence of 1 mM N-acetyl-cysteine by DCFH-DA staining; assay type: functional, cell-based; method in brief: as §2
# [8] = Induction of apoptosis in human NTUB1 cells assessed as accumulation at subG1 phase at 10 uM after 24 hrs using propidium iodide staining by flow cytometry; assay type: functional
# Method in brief: (§3)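 NTUB1 cells plated at 8 × 10⁵ per 10 cm dish and exposed to compound for 24 or 48 h; untreated controls got medium alone. Cells trypsinized, PBS-washed and fixed overnight in ice-cold MeOH at −20 °C, then stained with 50 µg/mL propidium iodide plus RNase A. DNA content was read by flow cytometry, with apoptosis taken as sub-G1 accumulation. Three independent experiments.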
# [9] = Cell cycle arrest in human NTUB1 cells assessed as accumulation at G1 phase at 10 uM after 24 hrs using propidium iodide staining by flow cytometry; assay type: functional, cell-based; method in brief: as §3
# [10] = Cell cycle arrest in human NTUB1 cells assessed as accumulation at S phase at 10 uM after 24 hrs using propidium iodide staining by flow cytometry; assay type: functional, cell-based; method in brief: as §3
# [11] = Cell cycle arrest in human NTUB1 cells assessed as accumulation at G2/M phase at 10 uM after 24 hrs using propidium iodide staining by flow cytometry; assay type: functional, cell-based; method in brief: as §3
# [12] = Induction of apoptosis in human NTUB1 cells assessed as accumulation at subG1 phase at 20 uM after 24 hrs using propidium iodide staining by flow cytometry; assay type: functional; method in brief: as §3
# [13] = Cell cycle arrest in human NTUB1 cells assessed as accumulation at G1 phase at 20 uM after 24 hrs using propidium iodide staining by flow cytometry; assay type: functional, cell-based; method in brief: as §3
# [14] = Cell cycle arrest in human NTUB1 cells assessed as accumulation at S phase at 20 uM after 24 hrs using propidium iodide staining by flow cytometry; assay type: functional, cell-based; method in brief: as §3
# [15] = Cell cycle arrest in human NTUB1 cells assessed as accumulation at G2/M phase at 20 uM after 24 hrs using propidium iodide staining by flow cytometry; assay type: functional, cell-based; method in brief: as §3
# [16] = Induction of apoptosis in human NTUB1 cells assessed as accumulation at subG1 phase at 40 uM after 24 hrs using propidium iodide staining by flow cytometry; assay type: functional; method in brief: as §3
# [17] = Cell cycle arrest in human NTUB1 cells assessed as accumulation at G1 phase at 40 uM after 24 hrs using propidium iodide staining by flow cytometry; assay type: functional, cell-based; method in brief: as §3
# [18] = Cell cycle arrest in human NTUB1 cells assessed as accumulation at S phase at 40 uM after 24 hrs using propidium iodide staining by flow cytometry; assay type: functional, cell-based; method in brief: as §3
# [19] = Cell cycle arrest in human NTUB1 cells assessed as accumulation at G2/M phase at 40 uM after 24 hrs using propidium iodide staining by flow cytometry; assay type: functional, cell-based; method in brief: as §3
# [20] = Induction of apoptosis in human NTUB1 cells assessed as accumulation at subG1 phase at 20 uM after 48 hrs using propidium iodide staining by flow cytometry; assay type: functional; method in brief: as §3
# [21] = Cell cycle arrest in human NTUB1 cells assessed as accumulation at G1 phase at 20 uM after 48 hrs using propidium iodide staining by flow cytometry; assay type: functional, cell-based; method in brief: as §3
# [22] = Cell cycle arrest in human NTUB1 cells assessed as accumulation at S phase at 20 uM after 48 hrs using propidium iodide staining by flow cytometry; assay type: functional, cell-based; method in brief: as §3
# [23] = Cell cycle arrest in human NTUB1 cells assessed as accumulation at G2/M phase at 20 uM after 48 hrs using propidium iodide staining by flow cytometry; assay type: functional, cell-based; method in brief: as §3
# [24] = Induction of apoptosis in human NTUB1 cells assessed as accumulation at subG1 phase at 40 uM after 48 hrs using propidium iodide staining by flow cytometry; assay type: functional; method in brief: as §3
# [25] = Cell cycle arrest in human NTUB1 cells assessed as accumulation at G1 phase at 40 uM after 48 hrs using propidium iodide staining by flow cytometry; assay type: functional, cell-based; method in brief: as §3
# [26] = Cell cycle arrest in human NTUB1 cells assessed as accumulation at S phase at 40 uM after 48 hrs using propidium iodide staining by flow cytometry; assay type: functional, cell-based; method in brief: as §3
# [27] = Cell cycle arrest in human NTUB1 cells assessed as accumulation at G2/M phase at 40 uM after 48 hrs using propidium iodide staining by flow cytometry; assay type: functional, cell-based; method in brief: as §3
# NTUB1 [28] = assay: Increase in intracellular reactive oxygen species level in human NTUB1 cells at 20 uM after 48 hrs in presence of 1 mM N-acetyl-cysteine by DCFH-DA staining; assay type: functional, cell-based; method in brief: as §2
smiles,measurement,setting,value
COC(=O)[C@]12CC[C@@H](C)[C@H](C)[C@H]1C1=CC[C@@H]3[C@@]4(C)CC[C@H](O)C(C)(C)[C@@H]4CC[C@@]3(C)[C@]1(C)CC2 [METHYL URSOLATE],IC50,[1],37.1 µM
C[C@H]1[C@H](C)CC[C@]2(C(=O)OCCO)CC[C@]3(C)C(=CC[C@@H]4[C@@]5(C)CC[C@H](O)C(C)(C)[C@@H]5CC[C@]43C)[C@H]12,IC50,[1],19.5 µM
CC(=O)O[C@H]1CC[C@]2(C)[C@H]3CC=C4[C@@H]5[C@@H](C)[C@H](C)CC[C@]5(C(=O)O)CC[C@@]4(C)[C@]3(C)CC[C@H]2C1(C)C [O-ACETYLURSOLIC ACID],IC50,[1],14.3 µM
CCCC(=O)O[C@H]1CC[C@]2(C)[C@H]3CC=C4[C@@H]5[C@@H](C)[C@H](C)CC[C@]5(C(=O)O)CC[C@@]4(C)[C@]3(C)CC[C@H]2C1(C)C,Activity,[2],76.47%
same,IC50,[1],> 30 µM
CCCOC(=O)[C@]12CC[C@@H](C)[C@H](C)[C@H]1C1=CC[C@@H]3[C@@]4(C)CC[C@H](O)C(C)(C)[C@@H]4CC[C@@]3(C)[C@]1(C)CC2,IC50,[1],18.3 µM
CC(C)OC(=O)[C@]12CC[C@@H](C)[C@H](C)[C@H]1C1=CC[C@@H]3[C@@]4(C)CC[C@H](O)C(C)(C)[C@@H]4CC[C@@]3(C)[C@]1(C)CC2,IC50,[1],7.97 µM
same,Activity,PC-3,Active
same,Activity,A549,Active
same,Activity,NTUB1 [3],Active
same,Activity,NTUB1 [4],inactive
same,Activity,NTUB1 [5],Active
same,Activity,NTUB1 [6],Active
same,Activity,NTUB1 [7],Active
same,Activity,[8],13.8%
same,Activity,[9],33.9%
same,Activity,[10],31.7%
same,Activity,[11],15.3%
same,Activity,[12],23.5%
same,Activity,[13],51%
same,Activity,[14],15.8%
same,Activity,[15],9.18%
same,Activity,[16],23.73%
same,Activity,[17],58.1%
same,Activity,[18],4.53%
same,Activity,[19],11%
same,Activity,[20],6.73%
same,Activity,[21],52.1%
same,Activity,[22],20.5%
same,Activity,[23],16.2%
same,Activity,[24],43.81%
same,Activity,[25],8.53%
same,Activity,[26],1.31%
same,Activity,[27],1.96%
same,Activity,NTUB1 [28],Active
C/C=C/C(=O)O[C@H]1CC[C@]2(C)[C@H]3CC=C4[C@@H]5[C@@H](C)[C@H](C)CC[C@]5(C(=O)O)CC[C@@]4(C)[C@]3(C)CC[C@H]2C1(C)C,IC50,[1],11.9 µM
CC(C)=CCOC(=O)[C@]12CC[C@@H](C)[C@H](C)[C@H]1C1=CC[C@@H]3[C@@]4(C)CC[C@H](O)C(C)(C)[C@@H]4CC[C@@]3(C)[C@]1(C)CC2,IC50,[1],10.9 µM
C[C@H]1[C@H](C)CC[C@]2(C(=O)O)CC[C@]3(C)C(=CC[C@@H]4[C@@]5(C)CCC(=O)OC(C)(C)[C@@H]5CC[C@]43C)[C@H]12,Activity,[2],63.91%
same,IC50,[1],> 30 µM
CCCCCCOC(=O)[C@]12CC[C@@H](C)[C@H](C)[C@H]1C1=CC[C@@H]3[C@@]4(C)CC[C@H](O)C(C)(C)[C@@H]4CC[C@@]3(C)[C@]1(C)CC2,IC50,[1],26.2 µM
C=C(C)[C@@H]1CC[C@]2(C)[C@H](CC=C3[C@@H]4[C@@H](C)[C@H](C)CC[C@]4(C(=O)OC)CC[C@]32C)[C@@]1(C)CCC(=O)OC,IC50,[1],15.6 µM
CCCCOC(=O)[C@]12CC[C@@H](C)[C@H](C)[C@H]1C1=CC[C@@H]3[C@@]4(C)CC[C@H](O)C(C)(C)[C@@H]4CC[C@@]3(C)[C@]1(C)CC2,IC50,[1],15.6 µM
